Experimental data: ChEMBL document CHEMBL1949557, “Discovery of INCB3284, a Potent, Selective, and Orally Bioavailable hCCR2 Antagonist” (ACS Med Chem Lett, 2011)
pIC50: −log10 of the molar value. Active and inactive are the calls of the source. No cut-off for these calls is given here.

Assays:
Cytochrome P450 1A2 = biological target: T1, Cytochrome P450 1A2 (Homo sapiens, UniProt P05177); test: Inhibition of CYP1A2; type: ADME
T1 sequence (P05177 whole entry): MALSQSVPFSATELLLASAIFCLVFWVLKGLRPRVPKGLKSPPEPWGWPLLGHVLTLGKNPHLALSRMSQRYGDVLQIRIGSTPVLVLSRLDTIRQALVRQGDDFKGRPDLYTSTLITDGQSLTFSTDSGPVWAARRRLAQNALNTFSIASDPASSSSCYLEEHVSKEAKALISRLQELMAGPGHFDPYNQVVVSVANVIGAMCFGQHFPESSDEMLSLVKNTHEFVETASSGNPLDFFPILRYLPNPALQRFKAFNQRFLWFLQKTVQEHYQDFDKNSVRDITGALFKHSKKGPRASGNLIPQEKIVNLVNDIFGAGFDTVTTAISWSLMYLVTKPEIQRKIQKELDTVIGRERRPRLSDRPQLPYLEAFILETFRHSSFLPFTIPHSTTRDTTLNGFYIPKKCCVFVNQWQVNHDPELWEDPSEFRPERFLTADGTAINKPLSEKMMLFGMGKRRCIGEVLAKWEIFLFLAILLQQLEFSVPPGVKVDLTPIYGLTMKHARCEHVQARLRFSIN

Cytochrome P450 2C19 = Cytochrome P450 2C19 (Homo sapiens, UniProt P33261); test: Inhibition of CYP2C19; type: ADME
[1] = biological target: T2, C-C chemokine receptor type 2 (Homo sapiens, UniProt P41597); test: Displacement of [125I]MCP1 from CCR2 in human PBMC after 30 mins by gamma counter
Liver = test: Metabolic stability in human liver S9 fraction assessed as glutathione adduct formation in presence of glutathione; type: ADME, subcellular
[2] = AUC in cynomolgus monkey at 30 mg/kg, po; type: ADME, organism-based, Macaca fascicularis; parameters: dose 30 mg/kg, route oral; conditions: plasma
Method in brief: (§1)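 Pharmacokinetics run in rats, dogs, cynomolgus monkeys and chimpanzees, with two animals per species for the iv arm and two per species for the oral arm. Parameters were derived per species and route: CL, Vss and T1/2 from iv dosing; Cmax, Tmax, AUC, T1/2 and F% from oral dosing. Values are reported as mean ± spread.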

[3] = biological target: T3, C-C chemokine receptor type 1 (Homo sapiens) (UniProt P32246); test: Inhibition of CCR1 at 1 uM
T3 sequence (whole entry): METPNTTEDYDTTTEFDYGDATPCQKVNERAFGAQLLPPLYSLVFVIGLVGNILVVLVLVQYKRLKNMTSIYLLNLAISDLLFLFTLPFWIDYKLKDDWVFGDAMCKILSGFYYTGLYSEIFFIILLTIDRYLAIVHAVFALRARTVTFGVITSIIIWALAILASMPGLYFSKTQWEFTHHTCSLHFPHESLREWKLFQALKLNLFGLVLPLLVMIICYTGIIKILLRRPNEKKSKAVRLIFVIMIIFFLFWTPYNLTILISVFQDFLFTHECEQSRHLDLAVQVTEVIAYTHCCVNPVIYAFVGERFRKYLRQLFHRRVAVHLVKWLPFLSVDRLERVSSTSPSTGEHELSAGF
Method in brief: (§2)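 Cerep selectivity panel of over 50 ion channels, transporters, chemokine receptors and other GPCRs. Single test concentration of 1 μM, scored for significant inhibition.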

[4] = Oral bioavailability in dog at 30 mg/kg; type: ADME, organism-based, Canis lupus familiaris; conditions: in vivo; method in brief: as §1
Cytochrome P450 2C9 = Cytochrome P450 2C9 (Homo sapiens, UniProt P11712); test: Inhibition of CYP2C9; type: ADME
[5] = Half life in dog at 30 mg/kg, po; type: ADME, organism-based, Canis lupus familiaris; parameters: dose 30 mg/kg, route oral; conditions: in vivo; method in brief: as §1
[6] = Tmax in cynomolgus monkey at 30 mg/kg, po; type: ADME, organism-based, Macaca fascicularis; parameters: dose 30 mg/kg, route oral; conditions: in vivo; method in brief: as §1
[7] = Half life in chimpanzee at 1 mg/kg, iv; type: ADME, organism-based, Pan troglodytes; parameters: dose 1 mg/kg, route intravenous; conditions: in vivo; method in brief: as §1
[8] = biological target: T4, C-X-C chemokine receptor type 3 (Homo sapiens) (UniProt P49682); test: Inhibition of CXCR3 at 1 uM; method in brief: as §2
T4 sequence (whole entry): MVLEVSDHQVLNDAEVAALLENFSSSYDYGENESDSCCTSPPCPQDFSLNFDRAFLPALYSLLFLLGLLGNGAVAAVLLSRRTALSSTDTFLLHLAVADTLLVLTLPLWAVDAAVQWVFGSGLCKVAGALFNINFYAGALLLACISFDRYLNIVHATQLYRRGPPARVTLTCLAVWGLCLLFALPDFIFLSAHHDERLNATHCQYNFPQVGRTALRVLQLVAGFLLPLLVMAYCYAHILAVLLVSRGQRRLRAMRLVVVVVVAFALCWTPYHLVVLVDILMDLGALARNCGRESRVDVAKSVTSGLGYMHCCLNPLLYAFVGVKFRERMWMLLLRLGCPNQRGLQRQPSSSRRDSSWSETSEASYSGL

[9] = Half life in rat at 5 mg/kg, iv; type: ADME, organism-based; parameters: dose 5 mg/kg, route intravenous; conditions: in vivo; method in brief: as §1
Rattus norvegicus [10] = test: Oral bioavailability in rat at 10 mg/kg; type: ADME, organism-based; conditions: in vivo; method in brief: as §1
[11] = biological target: C-C chemokine receptor type 5 (Homo sapiens) (UniProt P51681); test: Inhibition of CCR5 at 1 uM; method in brief: as §2
[12] = Cmax in chimpanzee at 4 mg/kg, po; type: ADME, organism-based, Pan troglodytes; parameters: dose 4 mg/kg, route oral; conditions: in vivo; method in brief: as §1
[13] = Tmax in dog at 30 mg/kg, po; type: ADME, organism-based, Canis lupus familiaris; parameters: dose 30 mg/kg, route oral; conditions: in vivo; method in brief: as §1
Cytochrome P450 2D6 = Cytochrome P450 2D6 (Homo sapiens, UniProt P10635); test: Inhibition of CYP2D6; type: ADME
[14] = Half life in cynomolgus monkey at 30 mg/kg, po; type: ADME, organism-based, Macaca fascicularis; parameters: dose 30 mg/kg, route oral; conditions: in vivo; method in brief: as §1
Mus musculus = test: Dose normalized AUC in mouse at 10 mg/kg, po; type: ADME, organism-based; parameters: dose 10 mg/kg, route oral; conditions: in vivo
Method in brief: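 Mouse oral PK screen by cassette dosing at 10 mg/kg, three animals per cassette. AUC is dose-normalized.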

[15] = Half life in chimpanzee at 4 mg/kg, po; type: ADME, organism-based, Pan troglodytes; parameters: dose 4 mg/kg, route oral; conditions: in vivo; method in brief: as §1
[16] = Cmax in cynomolgus monkey at 30 mg/kg, po; type: ADME, organism-based, Macaca fascicularis; parameters: dose 30 mg/kg, route oral; conditions: in vivo; method in brief: as §1
[17] = Clearance in dog at 5 mg/kg, iv; type: ADME, organism-based, Canis lupus familiaris; parameters: dose 5 mg/kg, route intravenous; conditions: in vivo; method in brief: as §1
[18] = Tmax in chimpanzee at 4 mg/kg, po; type: ADME, organism-based, Pan troglodytes; parameters: dose 4 mg/kg, route oral; conditions: in vivo; method in brief: as §1
[19] = Oral bioavailability in chimpanzee at 4 mg/kg; type: ADME, organism-based, Pan troglodytes; conditions: in vivo; method in brief: as §1
[20] = Half life in dog at 5 mg/kg, iv; type: ADME, organism-based, Canis lupus familiaris; parameters: dose 5 mg/kg, route intravenous; conditions: in vivo; method in brief: as §1
[21] = Half life in human administered as qd; type: ADME, organism-based; conditions: in vivo
Rattus norvegicus [22] = test: AUC in rat at 10 mg/kg, po; type: ADME, organism-based, Plasma; parameters: dose 10 mg/kg, route oral; conditions: in vivo; method in brief: as §1
[23] = Tmax in rat at 10 mg/kg, po; type: ADME, organism-based; parameters: dose 10 mg/kg, route oral; conditions: in vivo; method in brief: as §1
[24] = AUC in chimpanzee at 4 mg/kg, po; type: ADME, organism-based, Pan troglodytes; parameters: dose 4 mg/kg, route oral; conditions: plasma; method in brief: as §1
[25] = Induction of cytochrome P450 up to 10 uM by luminometric luciferase assay; type: ADME
[26] = AUC in dog at 30 mg/kg, po; type: ADME, organism-based, Canis lupus familiaris; parameters: dose 30 mg/kg, route oral; conditions: plasma; method in brief: as §1
[27] = biological target: T2, C-C chemokine receptor type 2; test: Inhibition of human CCR2-mediated Erk phosphorylation
[28] = Clearance in cynomolgus monkey at 5 mg/kg, iv; type: ADME, organism-based, Macaca fascicularis; parameters: dose 5 mg/kg, route intravenous; conditions: in vivo; method in brief: as §1
[29] = Cmax in dog at 30 mg/kg, po; type: ADME, organism-based, Canis lupus familiaris; parameters: dose 30 mg/kg, route oral; conditions: in vivo; method in brief: as §1
Rattus norvegicus [30] = test: Clearance in rat at 5 mg/kg, iv; type: ADME, organism-based; parameters: dose 5 mg/kg, route intravenous; conditions: in vivo; method in brief: as §1
[31] = Half life in rat at 10 mg/kg, po; type: ADME, organism-based; parameters: dose 10 mg/kg, route oral; conditions: in vivo; method in brief: as §1
[32] = Cmax in rat at 10 mg/kg, po; type: ADME, organism-based; parameters: dose 10 mg/kg, route oral; conditions: in vivo; method in brief: as §1

T2 sequence (P41597 whole entry): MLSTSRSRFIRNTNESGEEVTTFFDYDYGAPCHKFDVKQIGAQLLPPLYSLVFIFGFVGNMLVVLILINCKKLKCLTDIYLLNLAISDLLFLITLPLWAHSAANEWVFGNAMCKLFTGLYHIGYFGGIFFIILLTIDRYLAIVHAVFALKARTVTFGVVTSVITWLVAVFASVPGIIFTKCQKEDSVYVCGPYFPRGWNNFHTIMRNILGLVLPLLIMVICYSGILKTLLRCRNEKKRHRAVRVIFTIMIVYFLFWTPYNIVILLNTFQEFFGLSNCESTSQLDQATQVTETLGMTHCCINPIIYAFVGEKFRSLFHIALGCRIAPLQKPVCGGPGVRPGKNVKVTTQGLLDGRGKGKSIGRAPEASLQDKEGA
Sequence of Cytochrome P450 2C19 (P33261 whole entry): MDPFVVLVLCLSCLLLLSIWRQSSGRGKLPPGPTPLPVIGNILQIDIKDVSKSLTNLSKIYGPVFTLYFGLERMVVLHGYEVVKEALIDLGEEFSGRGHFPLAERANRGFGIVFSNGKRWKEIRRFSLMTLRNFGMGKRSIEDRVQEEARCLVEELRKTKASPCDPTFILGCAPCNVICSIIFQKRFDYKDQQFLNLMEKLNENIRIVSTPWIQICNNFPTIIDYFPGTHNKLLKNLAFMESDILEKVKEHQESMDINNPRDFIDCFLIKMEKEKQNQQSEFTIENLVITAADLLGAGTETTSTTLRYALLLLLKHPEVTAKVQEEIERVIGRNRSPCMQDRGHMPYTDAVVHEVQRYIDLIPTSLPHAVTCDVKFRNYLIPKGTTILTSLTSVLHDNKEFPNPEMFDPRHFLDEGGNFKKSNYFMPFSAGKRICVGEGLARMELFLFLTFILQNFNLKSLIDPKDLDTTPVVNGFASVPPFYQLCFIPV
Sequence of Cytochrome P450 2C9 (P11712 whole entry): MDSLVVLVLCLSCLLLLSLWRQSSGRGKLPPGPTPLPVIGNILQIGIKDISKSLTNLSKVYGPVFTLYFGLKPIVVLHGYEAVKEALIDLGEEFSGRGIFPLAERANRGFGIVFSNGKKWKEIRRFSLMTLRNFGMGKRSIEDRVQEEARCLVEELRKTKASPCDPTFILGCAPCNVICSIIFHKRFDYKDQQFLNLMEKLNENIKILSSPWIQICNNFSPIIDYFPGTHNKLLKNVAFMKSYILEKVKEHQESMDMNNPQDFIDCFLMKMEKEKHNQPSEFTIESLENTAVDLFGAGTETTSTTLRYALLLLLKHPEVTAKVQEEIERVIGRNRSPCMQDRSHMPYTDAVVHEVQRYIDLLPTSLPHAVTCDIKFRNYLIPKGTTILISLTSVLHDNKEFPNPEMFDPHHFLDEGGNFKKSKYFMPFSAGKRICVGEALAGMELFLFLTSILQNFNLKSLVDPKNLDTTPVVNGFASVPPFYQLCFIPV
Sequence of C-C chemokine receptor type 5 (Homo sapiens) (P51681 whole entry, looked up): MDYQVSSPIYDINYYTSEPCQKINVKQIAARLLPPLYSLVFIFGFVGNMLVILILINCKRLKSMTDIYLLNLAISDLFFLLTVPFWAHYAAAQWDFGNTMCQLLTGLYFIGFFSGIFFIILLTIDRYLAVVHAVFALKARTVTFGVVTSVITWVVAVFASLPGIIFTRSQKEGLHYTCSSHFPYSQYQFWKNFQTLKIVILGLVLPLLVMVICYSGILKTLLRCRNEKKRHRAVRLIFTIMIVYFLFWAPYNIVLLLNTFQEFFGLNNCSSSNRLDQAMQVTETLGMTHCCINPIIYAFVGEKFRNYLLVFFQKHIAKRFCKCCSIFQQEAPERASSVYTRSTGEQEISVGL
Sequence of Cytochrome P450 2D6 (P10635 whole entry): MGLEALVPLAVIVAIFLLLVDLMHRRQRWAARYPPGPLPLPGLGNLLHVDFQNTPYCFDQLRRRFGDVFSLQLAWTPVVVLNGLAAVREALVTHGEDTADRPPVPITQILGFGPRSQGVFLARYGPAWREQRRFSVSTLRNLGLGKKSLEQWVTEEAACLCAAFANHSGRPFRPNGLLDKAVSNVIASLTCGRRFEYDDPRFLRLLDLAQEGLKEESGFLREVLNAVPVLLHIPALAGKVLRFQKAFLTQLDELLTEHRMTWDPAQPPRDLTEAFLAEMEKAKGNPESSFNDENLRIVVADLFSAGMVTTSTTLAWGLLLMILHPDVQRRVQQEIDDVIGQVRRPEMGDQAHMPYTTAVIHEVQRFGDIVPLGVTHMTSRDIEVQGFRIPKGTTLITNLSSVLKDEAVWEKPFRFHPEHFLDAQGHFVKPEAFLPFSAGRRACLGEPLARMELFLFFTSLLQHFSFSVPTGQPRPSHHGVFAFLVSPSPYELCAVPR

## COc1ccc([C@]2(O)CC[C@H](N3CC[C@@H](NC(=O)CNC(=O)c4cccc(C(F)(F)F)c4)C3)CC2)cn1.CS(=O)(=O)O
Cytochrome P450 1A2
  pIC50: < 4.60
Cytochrome P450 2C19
  pIC50: < 4.60
[1]
  pIC50: 8.43
Liver
  Stability: Stable
[2]
  AUC: 9.08 µM·h
[3]
  inhibition: inactive
[4]
  bioavailability: 31%
Cytochrome P450 2C9
  pIC50: < 4.60
[5]
  half-life: 3.3 h
[6]
  Tmax: 1.5 h
[7]
  half-life: 3.8 h
[8]
  inhibition: inactive
[9]
  half-life: 2.8 h
Rattus norvegicus [10]
  F: 20%
[11]
  inhibition: inactive
[12]
  Cmax: 1120 nM
[13]
  Tmax: 1.5 h
Cytochrome P450 2D6
  pIC50: < 4.60
[14]
  half-life: 5.1 h
Mus musculus
  AUC/dose: 617 nM·h
[15]
  half-life: 5.3 h
[16]
  Cmax: 2630 nM
[17]
  clearance: 9.5 mL/min/kg
[18]
  Tmax: 2 h
[19]
  bioavailability: 23%
[20]
  half-life: 3.5 h
[21]
  half-life: 15 h
Rattus norvegicus [22]
  AUC: 3.657 µM·h
[23]
  Tmax: 4 h
[24]
  AUC: 4.94 µM·h
[25]
  Activity: Not Active
[26]
  AUC: 33.3 µM·h
[27]
  pIC50: 8.59
[28]
  clearance: 13.7 mL/min/kg
[29]
  Cmax: 7810 nM
Rattus norvegicus [30]
  CL: 56.7 mL/min/kg
[31]
  half-life: 2.9 h
[32]
  Cmax: 573 nM
